For orientation: ILS means how much longer treated animals lived than controls.

The test system of series [1] is Nucleic Acid. Put plainly: B app constant towards DNA. In kind it is nucleic-acid assay. The note with it: Bos taurus. The method in brief: (§1)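 Association constants for DNA binding were derived from absorption changes of calf thymus DNA at 6 × 10^-7 M, expressed as mononucleotide concentration. The buffer was 50 mM Tris-HCl, pH 7.4, with 0.1 M NaCl.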
The test system of series [2] is Nucleic Acid. Put plainly: Apparent association constant towards DNA at concentration of 10 E-7/M. In kind it is nucleic-acid assay. The note with it: Bos taurus. The method in brief: as §1
The test system of series [3] is Friend leukemia cells (Mus musculus). The series can be described thus: In vitro concentration required for growth inhibition of murine Friend leukemia cell. The note with it: read-out: ID50 (the source's name).
Series [4] concerns Nucleic Acid. The series can be described thus: Apparent association constant towards DNA at concentration of 10e-7/M. In kind it is nucleic-acid assay. The note with it: Bos taurus. The method in brief:
as §1

For series [5], the system named is Nucleic Acid. Put plainly: Apparent association constant towards DNA at concentration of 10e-7/M. Format: nucleic-acid assay. The note with it: Bos taurus. The method in brief:
as §1

Series [6] has as its system Mus musculus. Put plainly: In vivo evaluation for the antitumor activity on L1210 leukemia cells at the dose 15 mg/kg administered intraperitoneally estimated as increase in life span. In kind it is functional. The note with it: L1210, ip, route intraperitoneal.
In series [7] the test system is Mus musculus. The series can be described thus: In Vivo evaluation for the antitumor activity on grafted tumor friend cells at the dose 20 mg/kg and Increase in the life span was determined. Format: functional. The method in brief: (§2)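 Friend tumor cells, 10^6, injected iv into syngeneic mice. Mice randomized in groups of 16. Drug dissolved in acidified saline (equimolar acetic acid) and given as a single iv dose 3 days after inoculation. Median survival time recorded. %ILS = (treated median survival − control median survival)/control median survival × 100.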

The test system of series [8] is Mus musculus. The series can be described thus: In Vivo antitumor activity on grafted tumor friend cells at the dose 20 mg/kg and decrease in intravenous 10 e 6 cells and median survival time. Format: functional. The method in brief:
as §2

The subject of series [9] is Mus musculus. The series can be described thus: In vivo antitumor activity on L1210 leukemia cells at the dose 15 mg/kg administered intraperitoneally estimated as range of deaths. The note with it: route intraperitoneal. In kind it is functional.
Series [10] relates to Mus musculus. Put plainly: In vivo acute toxicity (nonlethal dose) against mice by intravenous administration. In kind it is organism-based. The method in brief: (§3)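 Mice (ICFW, C3H or B6D2 F1; 6-8 weeks; 22-24 g) in five groups of six. Drug dissolved in acidified saline (equimolar acetic acid) and given as a single ip or iv dose of 2, 5, 10, 25 or 50 mg/kg. Mortality observed over 30 days to set the lethal dose (LD100) and the highest nonlethal dose (LD0).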

For series [11], the system named is Mus musculus. Put plainly: In vivo acute toxicity (lethal dose) against mice by intravenous administration. In kind it is organism-based. The method in brief: as §3
The test system of series [12] is Mus musculus. The series can be described thus: In vivo acute toxicity (nonlethal dose) against mice by intraperitoneal administration. In kind it is organism-based. The note with it: ip. The method in brief: as §3
The test system of series [13] is Mus musculus. The series can be described thus: In vivo acute toxicity (lethal dose) against mice by intraperitoneal administration. In kind it is organism-based. The note with it: ip. The method in brief:
as §3

Series [14] has as its system Mus musculus. Put plainly: In vivo evaluation for the antitumor activity on L1210 leukemia cells at the dose 15 mg/kg administered intraperitoneally estimated as Mean survival time. Format: functional. The note with it: route intraperitoneal.
Series [15] deals with Mus musculus. Put plainly: In vivo antitumor activity on L1210 leukemia cells at the dose 2.5 mg/kg administered intraperitoneally 1 day after 10 e5 L1210 leukemia cells and range of deaths. In kind it is functional. The note with it: route intraperitoneal.
The subject of series [16] is Mus musculus. The series can be described thus: In vivo evaluation of antitumor activity on L1210 leukemia cells at the dose 2.5 mg/kg administered intraperitoneally 1 day after 10 e5 L1210 leukemia cells and increase in life span. In kind it is functional. The note with it: L1210, ip, 24 h, route intraperitoneal.
Series [17] concerns Mus musculus. The series can be described thus: In vivo leukemia cells at the dose 2.5 mg/kg administered intraperitoneally 1 day after 10 e5 L1210 leukemia cells and Mean survival time. Format: functional. The note with it: route intraperitoneal.
Series [18] has as its system Nucleic Acid. The series can be described thus: Apparent association constant towards DNA at concentration of 1E-7/M. Format: nucleic-acid assay. The note with it: Bos taurus. The method in brief:
as §1

Series [19] deals with Mus musculus. Put plainly: In vivo evaluation for the antitumor activity on L1210 leukemia cells at the dose 15 mg/kg administered intraperitoneally 1 day after 10 e5 L1210 leukemia cells and increase in life span;(P<0.01). The note with it: L1210, ip, 24 h, route intraperitoneal. Format: functional.
Series [20] relates to Mus musculus. The series can be described thus: In vivo antitumor activity on L1210 leukemia cells at the dose 15 mg/kg administered intraperitoneally 1 day after 10 e5 L1210 leukemia cells and range of deaths. Format: functional. The note with it: route intraperitoneal.
Series [21] relates to Mus musculus. Put plainly: In vivo evaluation for the antitumor activity on L1210 leukemia cells at the dose 15 mg/kg administered intraperitoneally. In kind it is functional. The note with it: route intraperitoneal.
Series [22] has as its system Nucleic Acid. The series can be described thus: Apparent association constant towards DNA at concentration of […]. The note with it: Bos taurus. In kind it is nucleic-acid assay. The method in brief: as §1
For series [23], the system named is Mus musculus. Put plainly: In vivo evaluation of antitumor activity on L1210 leukemia cells at the dose 10 mg/kg administered intraperitoneally 1 day after 10 e5 L1210 leukemia cells and Mean survival time. The note with it: route intraperitoneal. Format: functional.
The subject of series [24] is Mus musculus. Put plainly: In vivo evaluation of antitumor activity on L1210 leukemia cells at the dose 10 mg/kg administered intraperitoneally 1 day after 10 e5 L1210 leukemia cells and increase in life span. The note with it: L1210, ip, 24 h, route intraperitoneal. Format: functional.
The subject of series [25] is Mus musculus. The series can be described thus: In vivo antitumor activity on L1210 leukemia cells at the dose 10 mg/kg administered intraperitoneally 1 day after 10 e5 L1210 leukemia cells and range of deaths. Format: functional. The note with it: route intraperitoneal.

`COc1ccc2[nH]c3c(C)c4ccnc(NCCCN)c4cc3c2c1` returned a Bapp with Nucleic Acid [1] of 0.07. For the same molecule, the K app in the series on Nucleic Acid [2] was 3.05e+07 M⁻¹. The IC50 in series [3] is 200 nM.
On to `COc1ccc2[nH]c3c(C)c4ccnc(NCCCCCCN)c4cc3c2c1`, for which the Bapp in the series on Nucleic Acid [1] was 0.11. Also, in the series with Nucleic Acid [4], the K app came to 3.5e+07 M⁻¹. For the same molecule, the IC50 in series [3] came out at 800 nM.
Take `COc1ccc2[nH]c3c(C)c4cc[n+](C)c(N(C)C)c4cc3c2c1`: the IC50 in [3] was more than 100000 nM.
The same measure, in the same setting: in the case of `COc1ccc2[nH]c3c(C)c4ccnc(N5CCCCC5)c4cc3c2c1` it was 30000 nM; in that of `COc1ccc2[nH]c3c(C)c4cc[n+](C)c(Nc5ccccc5)c4cc3c2c1`, 5000 nM.
`CCN(CC)CCCNc1nccc2c(C)c3[nH]c4ccc(OC)cc4c3c(C)c12` [RETELLIPTINE] registered a Bapp with Nucleic Acid [1] of 0.16. In addition, the K app in the series on Nucleic Acid [5] came out at 3.15e+07 M⁻¹. In addition, in the series with Mus musculus [6], the ILS at 15 mg/kg is 134%. Besides, the ILS at 20 mg/kg with Mus musculus [7] was 24.7%. For the same molecule, the MST with Mus musculus [8] is 10.6 days; in the series with Mus musculus [14] it was 25 days. In the series with Mus musculus [9], the Range of deaths was 35 days. In addition, the values for the LD0 in the series on Mus musculus [10] and in the series on Mus musculus [12] were 20 mg/kg and 15 mg/kg, respectively. The LD100 in the series with Mus musculus [11] and with Mus musculus [13] was 60 mg/kg in each case. The IC50 in series [3] stood at 300 nM.
`COc1ccc2[nH]c3c(C)c4ccnc(NCCCCN)c4cc3c2c1` had a Bapp with Nucleic Acid [1] of 0.13. In addition, the K app in the series on Nucleic Acid [4] is 4e+07 M⁻¹. In addition, in [3], the IC50 is 5000 nM.
The molecule `Cc1c2ccnc(NCCN(C)C)c2cc2c1[nH]c1ccc(O)cc12` returned a Range of deaths in the series with Mus musculus [15] of 20 days. In addition, the ILS at 2.5 mg/kg in the series with Mus musculus [16] was determined as 26%. This molecule came in with an MST in the series on Mus musculus [17] of 16 days. The LD0 in the series with Mus musculus [12] came out at 2.5 mg/kg. The molecule also came in with an LD100 in the series with Mus musculus [13] of 5 mg/kg. Further, the IC50 in series [3] stood at 30 nM.
In turn, `CCN(CC)CCCNc1nccc2c(C)c3[nH]c4ccc(OC)cc4c3cc12` yielded a Bapp in the series with Nucleic Acid [1] of 0.1. Also, in the series on Nucleic Acid [18], the K app was determined as 3.15e+07 M⁻¹. Further, in the series with Mus musculus [19], the ILS at 15 mg/kg amounted to 24.6%. Besides, the Range of deaths in the series with Mus musculus [20] stood at 19 days. Moreover, the MST in the series with Mus musculus [21] turned out to be 14.3 days. The molecule also yielded an LD0 in the series with Mus musculus [12] of 15 mg/kg. The molecule further gave an LD100 with Mus musculus [13] of 30 mg/kg. Also, the IC50 in series [3] is 5000 nM.
Take `Cc1c2cc[n+](C)cc2c(C)c2c1[nH]c1ccc(O)cc12` [ELLIPTINIUM]: in series [3], the IC50 stood at 300 nM.
On to `COc1ccc2[nH]c3c(C)c4ccnc(NCCCN(C)C)c4cc3c2c1`, for which the Bapp in the series on Nucleic Acid [1] amounted to 0.09. Also, the K app with Nucleic Acid [22] was 3.15e+07 M⁻¹. Besides, the IC50 in series [3] worked out at 1000 nM.
For the molecule `COc1ccc2[nH]c3c(C)c4ccnc(NCCCn5ccnc5)c4cc3c2c1`, the IC50 in series [3] came to 500 nM.
As to `COc1ccc2[nH]c3c(C)c4ccnc(NCCCN)c4c(C)c3c2c1`, the MST in the series on Mus musculus [23] amounted to 12.2 days. The molecule also returned an ILS at 10 mg/kg in the series with Mus musculus [24] of 14%. Besides, the Range of deaths in the series with Mus musculus [25] was found to be 14 days. Besides, in the series on Mus musculus [12], the LD0 worked out at 10 mg/kg. In addition, in the series with Mus musculus [13], the LD100 was 20 mg/kg. The IC50 in series [3] stood at 100 nM.

(Values after ChEMBL document CHEMBL1121556, “Structure-activity relationships in a series of newly synthesized 1-amino-substituted ellipticine derivatives” (J Med Chem, 1980).)
